Test results reported in ChEMBL document CHEMBL1147132, “Structure-activity relationship studies of gonadotropin-releasing hormone antagonists containing S-aryl/alkyl norcysteines and their oxidized derivatives” (J Med Chem, 2007).
Values after ≈ are worked out from the molar mass of the structure shown. Starred links: 1 amine or outer side, 2 acyl side, 3 side chain; linkers in the order of their positions; H or OH if unused. Non-standard residues stand in square brackets, D forms with d. Residues, ends and D or L forms follow the SMILES beside them. Phe(4-NH(5-NH2triazol-3-yl)) = Nc1nc(Nc2ccc(C[C@H](N)C(=O)O)cc2)n[nH]1; X1 = Nc1nc(Nc2ccc(C[C@@H](N[*:1])C(=O)[*:2])cc2)n[nH]1; dPhe(4-Cl) = N[C@H](Cc1ccc(Cl)cc1)C(=O)O; d2Nal = N[C@H](Cc1ccc2ccccc2c1)C(=O)O; Lys(iPr) = CC(C)NCCCC[C@H](N)C(=O)O; d3Pal = N[C@H](Cc1cccnc1)C(=O)O

Legend:
[1] = biological target: T1, Gonadotropin-releasing hormone receptor (Homo sapiens, UniProt P30968); assay: Antagonist activity at human GnRHR expressed in HEK293 cells assessed as inhibition of GnRH-induced luciferase response by reporter gene assay; assay type: functional, cell-based
T1 sequence (P30968 whole entry): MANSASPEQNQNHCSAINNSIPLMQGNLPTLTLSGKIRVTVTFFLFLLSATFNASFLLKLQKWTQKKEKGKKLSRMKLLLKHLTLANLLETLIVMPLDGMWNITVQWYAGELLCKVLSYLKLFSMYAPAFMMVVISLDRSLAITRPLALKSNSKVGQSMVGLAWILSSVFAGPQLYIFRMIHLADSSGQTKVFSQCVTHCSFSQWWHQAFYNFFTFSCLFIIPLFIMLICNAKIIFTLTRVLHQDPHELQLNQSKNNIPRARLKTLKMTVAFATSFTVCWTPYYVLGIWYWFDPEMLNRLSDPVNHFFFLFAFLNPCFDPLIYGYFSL
Method in brief: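 HEK293 cells stably expressing cloned human GnRHR and an LH alpha-subunit-promoter luciferase reporter, plated overnight. Compound in 1% DMSO was added 10 min before GnRH (1 nM final), then ≥5 h at 37 °C, 5% CO2, then luminescence. 11 half-log concentrations in duplicate. IC50 from four-parameter logistic fit, reported as geometric mean of ≥2 experiments.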

[2] = biological target: T2, Gonadotropin-releasing hormone receptor (Rattus norvegicus, UniProt P30969); assay: Antagonist activity at rat GnRHR expressed in HEK293 cells assessed as inhibition of GnRH-induced luciferase response by reporter gene assay; assay type: functional, cell-based
T2 sequence (P30969 whole entry): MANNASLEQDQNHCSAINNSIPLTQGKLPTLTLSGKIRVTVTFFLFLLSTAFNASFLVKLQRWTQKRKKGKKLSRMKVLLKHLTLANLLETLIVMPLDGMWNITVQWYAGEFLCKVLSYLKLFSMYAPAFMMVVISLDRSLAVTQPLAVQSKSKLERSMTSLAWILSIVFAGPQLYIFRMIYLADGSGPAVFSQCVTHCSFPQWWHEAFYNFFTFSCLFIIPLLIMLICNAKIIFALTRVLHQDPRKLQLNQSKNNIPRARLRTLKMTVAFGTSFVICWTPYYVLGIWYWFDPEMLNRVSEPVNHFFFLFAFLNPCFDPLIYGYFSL
Method in brief: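 Rat GnRHR stably expressed in HEK293 cells, transiently transfected with an NFAT-responsive luciferase reporter, plated after 16 h and assayed next day. Compound in 1% DMSO was given 10 min before 1 nM GnRH (final), ≥5 h at 37 °C, then luminescence. Duplicates at 11 half-log concentrations. IC50 by four-parameter logistic fit, geometric mean of ≥2 experiments.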

[3] = Ratio of IC50 for rat GnRHR to IC50 for human GnRHR in HEK293 cells; assay type: functional
[4] = biological target: T3, Gonadotropin-releasing hormone receptor (Homo sapiens) (UniProt P30968); assay: Antagonist activity at human GnRHR expressed in COS7 cells assessed as inhibition of GnRH-stimulated inositol phosphate production after 2 hrs; assay type: functional, cell-based; conditions: COS-7, filed as antagonist
T3 sequence (whole entry): T1 sequence (P30968 whole entry)
Method in brief: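 COS-7 cells transiently transfected with WT hGnRH-R cDNA, labelled 18 h at 37 °C with 4 μCi/mL [3H]myo-inositol in inositol-free DMEM. Cells were washed in medium with 5 mM LiCl, then co-incubated 2 h at 37 °C with 10−8 M GnRH plus analogue at 10−8 to 10−5 M. IP was measured by Dowex anion-exchange and scintillation counting. Triplicate, repeated three or more times.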

[5] = Solubility in 5% mannitol; assay type: physicochemical
[6] = system: Rattus norvegicus; assay: Inhibition of plasma testosterone levels in Sprague-Dawley rat at 19.6 uM, sc by enzyme-linked immunosorbent assay; assay type: functional
Method in brief: (§1)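 Intact adult male Sprague-Dawley rats (275–310 g, 3 per group) received subcutaneous mini-pumps for seven days. Solutions were in 1:3 DMSO/water: 19.6 μM (~0.66 nM/day/kg), or 9.8 μM (~0.33 nM/day/kg). Sham-operated controls. Plasma was sampled on days 3–7 and testosterone measured by ELISA. Values are means of days 4–7.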

[7] = system: Rattus norvegicus; assay: Inhibition of plasma testosterone levels in Sprague-Dawley rat at 9.8 uM, sc by enzyme-linked immunosorbent assay; assay type: functional; method in brief: as §1

SMILES	IC50 [1]	IC50 [2]	Ratio IC50 [3]	Activity [4]	solubility [5] [mg/mL]	Plasma testosterone level [6] [ng/mL]	Activity [7] [ng/mL]
CS[C@@H](NC(=O)[C@@H]1CCCN1C(=O)[C@H](CCCCNC(C)C)NC(=O)[C@H](CC(C)C)NC(=O)[C@@H](Cc1ccc(NC(C)=O)cc1)NC(=O)[C@H](Cc1ccc(NC(C)=O)cc1)NC(=O)[C@H](CO)NC(=O)[C@@H](Cc1cccnc1)NC(=O)[C@@H](Cc1ccc(Cl)cc1)NC(=O)[C@@H](Cc1ccc2ccccc2c1)NC(C)=O)C(N)=O	0.6 nM (antagonist)	1.7 nM (antagonist)	2.83	Antagonist	50 (≈ 31.9 mM)	1.97	–
CS[C@H](NC(=O)[C@@H]1CCCN1C(=O)[C@H](CCCCNC(C)C)NC(=O)[C@H](CC(C)C)NC(=O)[C@@H](Cc1ccc(NC(C)=O)cc1)NC(=O)[C@H](Cc1ccc(NC(C)=O)cc1)NC(=O)[C@H](CO)NC(=O)[C@@H](Cc1cccnc1)NC(=O)[C@@H](Cc1ccc(Cl)cc1)NC(=O)[C@@H](Cc1ccc2ccccc2c1)NC(C)=O)C(N)=O	0.8 nM (antagonist)	1.7 nM (antagonist)	2.13	Antagonist	50 (≈ 31.9 mM)	2.21	–
CC(=O)Nc1ccc(C[C@H](NC(=O)[C@H](CO)NC(=O)[C@@H](Cc2cccnc2)NC(=O)[C@@H](Cc2ccc(Cl)cc2)NC(=O)[C@@H](Cc2ccc3ccccc3c2)NC(C)=O)C(=O)N[C@H](Cc2ccc(NC(C)=O)cc2)C(=O)N[C@H](SC(C)C)C(=O)N[C@@H](CCCCNC(C)C)C(=O)N2CCC[C@H]2C(=O)N[C@H](C)C(N)=O)cc1	0.81 nM (antagonist)	–	–	Antagonist	50 (≈ 32.2 mM)	–	–
CS[C@@H](NC(=O)[C@@H](Cc1cccnc1)NC(=O)[C@@H](Cc1ccc(Cl)cc1)NC(=O)[C@@H](Cc1ccc2ccccc2c1)NC(C)=O)C(=O)N[C@@H](Cc1ccc(NC(C)=O)cc1)C(=O)N[C@H](Cc1ccc(NC(C)=O)cc1)C(=O)N[C@@H](CC(C)C)C(=O)N[C@@H](CCCCNC(C)C)C(=O)N1CCC[C@H]1C(=O)N[C@H](C)C(N)=O	25 nM (antagonist)	–	–	Antagonist	50 (≈ 32.3 mM)	–	–
CC(=O)Nc1ccc(C[C@H](NC(=O)[C@H](CO)NC(=O)[C@@H](Cc2cccnc2)NC(=O)[C@@H](Cc2ccc(Cl)cc2)NC(=O)[C@@H](Cc2ccc3ccccc3c2)NC(C)=O)C(=O)N[C@H](Cc2ccc(NC(C)=O)cc2)C(=O)N[C@@H](CC(C)C)C(=O)N[C@@H](CCCCNC(C)C)C(=O)N2CCC[C@H]2C(=O)N[C@H](C)C(N)=O)cc1 [ACYLINE]	0.52 nM (antagonist)	1.5 nM (antagonist)	2.89	Antagonist	50 (≈ 32.6 mM)	0.69	–
CC(=O)N[C@H](Cc1ccc2ccccc2c1)C(=O)N[C@H](Cc1ccc(Cl)cc1)C(=O)N[C@H](Cc1cccnc1)C(=O)N[C@@H](CO)C(=O)N[C@@H](Cc1ccc(Nc2n[nH]c(N)n2)cc1)C(=O)N[C@H](Cc1ccc(Nc2n[nH]c(N)n2)cc1)C(=O)N[C@@H](CC(C)C)C(=O)N[C@@H](CCCCNC(C)C)C(=O)N1CCC[C@H]1C(=O)N[C@H](C)C(N)=O.CC(=O)O [PRAZARELIX ACETATE] (Ac-[d2Nal][dPhe(4-Cl)][d3Pal]S[Phe(4-NH(5-NH2triazol-3-yl))][X1]L[Lys(iPr)]P[dA]-NH2)	1.36 nM (antagonist)	1.4 nM (antagonist)	1.03	–	50	0.32	1.39
CC(=O)Nc1ccc(C[C@H](NC(=O)[C@H](CO)NC(=O)[C@@H](Cc2cccnc2)NC(=O)[C@@H](Cc2ccc(Cl)cc2)NC(=O)[C@H](NC(C)=O)Sc2ccc3ccccc3c2)C(=O)N[C@H](Cc2ccc(NC(C)=O)cc2)C(=O)N[C@@H](CC(C)C)C(=O)N[C@@H](CCCCNC(C)C)C(=O)N2CCC[C@H]2C(=O)N[C@H](C)C(N)=O)cc1	0.73 nM (antagonist)	4.4 nM (antagonist)	6.03	Antagonist	50 (≈ 32.2 mM)	1.03	–
CC(=O)Nc1ccc(C[C@H](NC(=O)[C@H](CO)NC(=O)[C@@H](Cc2cccnc2)NC(=O)[C@@H](Cc2ccc(Cl)cc2)NC(=O)[C@@H](Cc2ccc3ccccc3c2)NC(C)=O)C(=O)N[C@H](Cc2ccc(NC(C)=O)cc2)C(=O)N[C@H](C(=O)N[C@@H](CCCCNC(C)C)C(=O)N2CCC[C@H]2C(=O)N[C@H](C)C(N)=O)[S+]([O-])C(C)C)cc1 (some centres not stated)	1.2 nM (antagonist)	3.2 nM (antagonist)	2.67	–	50 (≈ 31.9 mM)	3.22	–
CC(=O)Nc1ccc(C[C@H](NC(=O)[C@@H](NC(=O)[C@@H](Cc2cccnc2)NC(=O)[C@@H](Cc2ccc(Cl)cc2)NC(=O)[C@@H](Cc2ccc3ccccc3c2)NC(C)=O)[S+](C)[O-])C(=O)N[C@H](Cc2ccc(NC(C)=O)cc2)C(=O)N[C@@H](CC(C)C)C(=O)N[C@@H](CCCCNC(C)C)C(=O)N2CCC[C@H]2C(=O)N[C@H](C)C(N)=O)cc1 (some centres not stated)	4.6 nM (antagonist)	–	–	–	50 (≈ 31.9 mM)	–	–
CS[C@H](NC(=O)[C@@H](Cc1cccnc1)NC(=O)[C@@H](Cc1ccc(Cl)cc1)NC(=O)[C@@H](Cc1ccc2ccccc2c1)NC(C)=O)C(=O)N[C@@H](Cc1ccc(NC(C)=O)cc1)C(=O)N[C@H](Cc1ccc(NC(C)=O)cc1)C(=O)N[C@@H](CC(C)C)C(=O)N[C@@H](CCCCNC(C)C)C(=O)N1CCC[C@H]1C(=O)N[C@H](C)C(N)=O	1.2 nM (antagonist)	2.4 nM (antagonist)	2	Antagonist	50 (≈ 32.3 mM)	1.99	–
CC(=O)Nc1ccc(C[C@H](NC(=O)[C@H](CO)NC(=O)[C@@H](CCC(N)=O)NC(=O)[C@@H](Cc2ccc(Cl)cc2)NC(=O)[C@@H](Cc2ccc3ccccc3c2)NC(C)=O)C(=O)N[C@H](Cc2ccc(NC(C)=O)cc2)C(=O)N[C@H](SC(C)C)C(=O)N[C@@H](CCCCNC(C)C)C(=O)N2CCC[C@H]2C(=O)N[C@H](C)C(N)=O)cc1	39 nM (antagonist)	–	–	–	50 (≈ 32.7 mM)	–	–
CC(=O)Nc1ccc(C[C@H](NC(=O)[C@H](CO)NC(=O)[C@@H](Cc2cccnc2)NC(=O)[C@@H](Cc2ccc(Cl)cc2)NC(=O)[C@@H](Cc2ccc3ccccc3c2)NC(C)=O)C(=O)N[C@H](Cc2ccc(NC(C)=O)cc2)C(=O)N[C@@H](SC(C)C)C(=O)N[C@@H](CCCCNC(C)C)C(=O)N2CCC[C@H]2C(=O)N[C@H](C)C(N)=O)cc1	0.31 nM (antagonist)	2.5 nM (antagonist)	8.07	Antagonist	50 (≈ 32.2 mM)	1.59	–
